Data: paper PMC4038446 (Bioorganic & medicinal chemistry letters, 2012)

target: T1, AKR1C3 (Homo sapiens, UniProt P42330); test: primary inhibition assay; format: biochemical; settings: 10 µM compound, 1-acenaphthenol, NAD+, pH 9.0
T1 sequence (P42330 1-323): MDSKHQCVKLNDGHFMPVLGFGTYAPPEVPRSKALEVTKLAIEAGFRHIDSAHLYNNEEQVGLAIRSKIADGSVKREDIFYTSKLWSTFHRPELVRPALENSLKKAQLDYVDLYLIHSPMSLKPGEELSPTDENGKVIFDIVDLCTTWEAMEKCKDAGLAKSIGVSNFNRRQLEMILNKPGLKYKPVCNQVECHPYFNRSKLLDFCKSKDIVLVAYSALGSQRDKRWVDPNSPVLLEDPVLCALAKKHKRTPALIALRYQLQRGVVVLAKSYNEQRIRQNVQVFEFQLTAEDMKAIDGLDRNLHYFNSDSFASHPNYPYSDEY
Outline: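 Recombinant enzyme oxidises 1-acenaphthenol with 2.3 mM NAD+. Medium is 100 mM phosphate pH 9.0, 0.005% Triton X-114, 5% DMSO. […] Test compound is at 10 µM. NADH increase is read at 340 nm, and initial velocities are compared with compound-free controls. Values are the mean of two independent experiments.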

Row | AKR1C3 inhibition (%) | SMILES
1 | almost completely lost | CCOc1cccc(C(=O)Nc2ccc(Br)cc2C(=O)O)c1 [Compound 14]
2 | almost completely lost | CCCCOc1cccc(C(=O)Nc2ccc(Br)cc2C(=O)O)c1 [Compound 15]

Row | SMILES | AKR1C3 inhibition (%)
3 | O=C(Nc1ccc(Br)cc1C(=O)O)c1ccc(F)c([N+](=O)[O-])c1 [Compound 8] | no AKR1C3 isoform inhibition was observed
